Experimental data: ChEMBL document CHEMBL4257484, “Membrane-active antimicrobial poly(amino-modified alkyl) β-cyclodextrins synthesized via click reactions” (Medchemcomm, 2018)
Converted amounts (≈) assume the structure as drawn.

Key:
[1] = Hemolytic activity in rabbit RBC at 2 uM after 20 mins relative to control; format: ADME, cell-based, Oryctolagus cuniculus, Erythrocyte; details: rabbit red blood cells (erythrocytes), read-out: Activity
Method in brief: (§1)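 Rabbit erythrocytes suspended in 150 mM NaCl/10 mM Hepes-NaOH, pH 7.4, at 0.5% hematocrit (final) and incubated with compound at 37 °C. The table footnote gives 20 min; the methods section gives 30 min. Hemolysis was read as absorbance at 540 nm, with 50 µM lysolecithin defining 100% hemolysis.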

[2] = Hemolytic activity in rabbit RBC at 20 uM after 20 mins relative to control; format: ADME, cell-based, Oryctolagus cuniculus, Erythrocyte; details: rabbit red blood cells (erythrocytes), read-out: Activity; method in brief: as §1
[3] = Hemolytic activity in rabbit RBC at 1 uM after 20 mins relative to control; format: ADME, cell-based, Oryctolagus cuniculus, Erythrocyte; details: rabbit red blood cells (erythrocytes), read-out: Activity; method in brief: as §1
[4] = system: Salmonella typhimurium; test: Antibacterial activity against drug-sensitive Salmonella typhimurium LT2 after 20 hrs by liquid microdilution method; format: functional, Salmonella enterica subsp. enterica serovar Typhimurium; details: Salmonella enterica, LT2, 20 h
Method in brief: (§2)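 Two-fold serial dilutions of compound in Mueller–Hinton broth, inoculated with 1 × 10^4 cells and cultured at 37 °C for 20 h in microtiter wells.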

[5] = system: Streptococcus agalactiae; test: Antibacterial activity against drug-resistant Streptococcus agalactiae B1 after 18 to 20 hrs by agar dilution method; format: functional
Method in brief: (§3)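 Agar dilution per CLSI. Overnight broth cultures were diluted 100-fold, and one loopful (about 10^5 to 10^4 CFU) was spotted onto agar plates containing the CD. Growth was scored after 18–20 h at 37 °C. MIC values are in µM.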

[6] = Hemolytic activity in rabbit RBC at 10 uM after 20 mins relative to control; format: ADME, cell-based, Oryctolagus cuniculus, Erythrocyte; details: rabbit red blood cells (erythrocytes), read-out: Activity; method in brief: as §1
[7] = system: Bacillus subtilis; test: Antibacterial activity against drug-sensitive Bacillus subtilis 168 after 20 hrs by liquid microdilution method; format: functional; details: subsp. subtilis str. 168, 20 h; method in brief: as §2
[8] = system: Escherichia coli; test: Antibacterial activity against drug-sensitive Escherichia coli K-12 W3110 after 20 hrs by liquid microdilution method; format: functional; details: K-12 substr. W3110, 20 h; method in brief: as §2
[9] = Hemolytic activity in rabbit RBC at 5 uM after 20 mins relative to control; format: ADME, cell-based, Oryctolagus cuniculus, Erythrocyte; details: rabbit red blood cells (erythrocytes), read-out: Activity; method in brief: as §1
[10] = system: Pseudomonas aeruginosa; test: Antibacterial activity against drug-sensitive Pseudomonas aeruginosa PAO1 after 20 hrs by liquid microdilution method; format: functional; details: PAO1, 20 h; method in brief: as §2
[11] = system: Staphylococcus aureus; test: Antibacterial activity against methicillin-sensitive Staphylococcus aureus FDA 209P after 20 hrs by liquid microdilution method; format: functional; method in brief: as §2
[12] = system: Enterococcus faecalis; test: Antibacterial activity against vancomycin-resistant Enterococcus faecalis MS29016 after 18 to 20 hrs by agar dilution method; format: functional; method in brief: as §3
[13] = system: Enterococcus faecalis; test: Antibacterial activity against drug-resistant Enterococcus faecalis MS29030 after 18 to 20 hrs by agar dilution method; format: functional; method in brief: as §3
[14] = system: Staphylococcus aureus; test: Antibacterial activity against methicillin-resistant Staphylococcus aureus MS29202 after 18 to 20 hrs by agar dilution method; format: functional; method in brief: as §3
[15] = system: Enterococcus faecium; test: Antibacterial activity against drug-resistant Enterococcus faecium MS29120 after 18 to 20 hrs by agar dilution method; format: functional; method in brief: as §3
[16] = Hemolytic activity in rabbit RBC at 50 uM after 20 mins relative to control; format: ADME, cell-based, Oryctolagus cuniculus, Erythrocyte; details: rabbit red blood cells (erythrocytes), read-out: Activity; method in brief: as §1
[17] = Lipophilicity, log P of the compound; format: physicochemical; details: octanol/water

Structure (SMILES) | hemolysis at 20 min, 2 µM [1] | hemolysis at 20 min, 20 µM [2] | hemolysis at 20 min, 1 µM [3] | MIC [4] | MIC [5] | hemolysis at 20 min, 10 µM [6] | MIC [7] | MIC [8] | hemolysis at 20 min, 5 µM [9] | MIC [10] | MIC [11] | MIC [12] | MIC [13] | MIC [14] | MIC [15] | hemolysis at 20 min, 50 µM [16] | logP [17]
O[C@@H]1[C@@H](O)[C@H]2O[C@H]3[C@H](O)[C@@H](O)[C@@H](O[C@H]4[C@H](O)[C@@H](O)[C@@H](O[C@H]5[C@H](O)[C@@H](O)[C@@H](O[C@H]6[C@H](O)[C@@H](O)[C@@H](O[C@H]7[C@H](O)[C@@H](O)[C@@H](O[C@H]8[C@H](O)[C@@H](O)[C@@H](O[C@@H]1[C@@H](Cn1cc(CNCC9CCC9)nn1)O2)O[C@@H]8Cn1cc(CNCC2CCC2)nn1)O[C@@H]7Cn1cc(CNCC2CCC2)nn1)O[C@@H]6Cn1cc(CNCC2CCC2)nn1)O[C@@H]5Cn1cc(CNCC2CCC2)nn1)O[C@@H]4Cn1cc(CNCC2CCC2)nn1)O[C@@H]3Cn1cc(CNCC2CCC2)nn1 | 0% | 0% | 0% | > 43 µM | > 43 µM | 0% | 3 µM (≈ 6.52 µg/mL) | > 43 µM | 0% | > 43 µM | 5 to 11 µM (≈ 10.9 to 23.9 µg/mL) | > 43 µM | > 43 µM | > 43 µM | > 43 µM | 0% | -1
CCCC(C)CCNCc1cn(C[C@H]2O[C@@H]3O[C@H]4[C@H](O)[C@@H](O)[C@@H](O[C@H]5[C@H](O)[C@@H](O)[C@@H](O[C@H]6[C@H](O)[C@@H](O)[C@@H](O[C@H]7[C@H](O)[C@@H](O)[C@@H](O[C@H]8[C@H](O)[C@@H](O)[C@@H](O[C@H]9[C@H](O)[C@@H](O)[C@@H](O[C@H]2[C@H](O)[C@H]3O)O[C@@H]9Cn2cc(CNCCC(C)CCC)nn2)O[C@@H]8Cn2cc(CNCCC(C)CCC)nn2)O[C@@H]7Cn2cc(CNCCC(C)CCC)nn2)O[C@@H]6Cn2cc(CNCCC(C)CCC)nn2)O[C@@H]5Cn2cc(CNCCC(C)CCC)nn2)O[C@@H]4Cn2cc(CNCCC(C)CCC)nn2)nn1 (some centres not stated) | 30% | 108% | 10% | 10 µM (≈ 23.8 µg/mL) | 20 µM (≈ 47.7 µg/mL) | 99% | 10 µM (≈ 23.8 µg/mL) | 5 µM (≈ 11.9 µg/mL) | 73% | 10 µM (≈ 23.8 µg/mL) | 3 to 20 µM (≈ 7.15 to 47.7 µg/mL) | 40 µM (≈ 95.3 µg/mL) | > 40 µM | 40 µM (≈ 95.3 µg/mL) | 20 µM (≈ 47.7 µg/mL) | 119% | 0.27
NC(CCc1ccccc1)c1cn(C[C@H]2O[C@@H]3O[C@H]4[C@H](O)[C@@H](O)[C@@H](O[C@H]5[C@H](O)[C@@H](O)[C@@H](O[C@H]6[C@H](O)[C@@H](O)[C@@H](O[C@H]7[C@H](O)[C@@H](O)[C@@H](O[C@H]8[C@H](O)[C@@H](O)[C@@H](O[C@H]9[C@H](O)[C@@H](O)[C@@H](O[C@H]2[C@H](O)[C@H]3O)O[C@@H]9Cn2cc(C(N)CCc3ccccc3)nn2)O[C@@H]8Cn2cc(C(N)CCc3ccccc3)nn2)O[C@@H]7Cn2cc(C(N)CCc3ccccc3)nn2)O[C@@H]6Cn2cc(C(N)CCc3ccccc3)nn2)O[C@@H]5Cn2cc(C(N)CCc3ccccc3)nn2)O[C@@H]4Cn2cc(C(N)CCc3ccccc3)nn2)nn1 (some centres not stated) | 6% | 94% | 4% | > 40 µM | 20 µM (≈ 48.5 µg/mL) | 47% | 5 µM (≈ 12.1 µg/mL) | 20 µM (≈ 48.5 µg/mL) | 17% | > 40 µM | 20 µM (≈ 48.5 µg/mL) | 40 µM (≈ 97 µg/mL) | 40 µM (≈ 97 µg/mL) | 20 µM (≈ 48.5 µg/mL) | 20 µM (≈ 48.5 µg/mL) | 113% | -0.25
O[C@@H]1[C@@H](O)[C@H]2O[C@H]3[C@H](O)[C@@H](O)[C@@H](O[C@H]4[C@H](O)[C@@H](O)[C@@H](O[C@H]5[C@H](O)[C@@H](O)[C@@H](O[C@H]6[C@H](O)[C@@H](O)[C@@H](O[C@H]7[C@H](O)[C@@H](O)[C@@H](O[C@H]8[C@H](O)[C@@H](O)[C@@H](O[C@@H]1[C@@H](Cn1cc(CNCC9CCCCC9)nn1)O2)O[C@@H]8Cn1cc(CNCC2CCCCC2)nn1)O[C@@H]7Cn1cc(CNCC2CCCCC2)nn1)O[C@@H]6Cn1cc(CNCC2CCCCC2)nn1)O[C@@H]5Cn1cc(CNCC2CCCCC2)nn1)O[C@@H]4Cn1cc(CNCC2CCCCC2)nn1)O[C@@H]3Cn1cc(CNCC2CCCCC2)nn1 | 0% | 78% | 0% | 10 µM (≈ 23.7 µg/mL) | 40 µM (≈ 94.8 µg/mL) | 38% | 3 µM (≈ 7.11 µg/mL) | 5 µM (≈ 11.8 µg/mL) | 13% | 20 µM (≈ 47.4 µg/mL) | 3 to 10 µM (≈ 7.11 to 23.7 µg/mL) | 40 µM (≈ 94.8 µg/mL) | > 40 µM | 40 µM (≈ 94.8 µg/mL) | 20 µM (≈ 47.4 µg/mL) | 107% | -0.16
CC(C)CCNCc1cn(C[C@H]2O[C@@H]3O[C@H]4[C@H](O)[C@@H](O)[C@@H](O[C@H]5[C@H](O)[C@@H](O)[C@@H](O[C@H]6[C@H](O)[C@@H](O)[C@@H](O[C@H]7[C@H](O)[C@@H](O)[C@@H](O[C@H]8[C@H](O)[C@@H](O)[C@@H](O[C@H]9[C@H](O)[C@@H](O)[C@@H](O[C@H]2[C@H](O)[C@H]3O)O[C@@H]9Cn2cc(CNCCC(C)C)nn2)O[C@@H]8Cn2cc(CNCCC(C)C)nn2)O[C@@H]7Cn2cc(CNCCC(C)C)nn2)O[C@@H]6Cn2cc(CNCCC(C)C)nn2)O[C@@H]5Cn2cc(CNCCC(C)C)nn2)O[C@@H]4Cn2cc(CNCCC(C)C)nn2)nn1 | 0% | 0% | 0% | > 43 µM | 11 µM (≈ 24.1 µg/mL) | 0% | 1 µM (≈ 2.19 µg/mL) | > 43 µM | 0% | > 43 µM | 3 to 5 µM (≈ 6.56 to 10.9 µg/mL) | > 43 µM | > 43 µM | 21 µM (≈ 45.9 µg/mL) | 21 µM (≈ 45.9 µg/mL) | 0% | -0.57
O[C@@H]1[C@@H](O)[C@H]2O[C@H]3[C@H](O)[C@@H](O)[C@@H](O[C@H]4[C@H](O)[C@@H](O)[C@@H](O[C@H]5[C@H](O)[C@@H](O)[C@@H](O[C@H]6[C@H](O)[C@@H](O)[C@@H](O[C@H]7[C@H](O)[C@@H](O)[C@@H](O[C@H]8[C@H](O)[C@@H](O)[C@@H](O[C@@H]1[C@@H](Cn1cc(CNCCc9ccccc9)nn1)O2)O[C@@H]8Cn1cc(CNCCc2ccccc2)nn1)O[C@@H]7Cn1cc(CNCCc2ccccc2)nn1)O[C@@H]6Cn1cc(CNCCc2ccccc2)nn1)O[C@@H]5Cn1cc(CNCCc2ccccc2)nn1)O[C@@H]4Cn1cc(CNCCc2ccccc2)nn1)O[C@@H]3Cn1cc(CNCCc2ccccc2)nn1 | 3% | 23% | 3% | 10 µM (≈ 24.2 µg/mL) | 10 µM (≈ 24.2 µg/mL) | 12% | 3 µM (≈ 7.27 µg/mL) | 10 µM (≈ 24.2 µg/mL) | 7% | 10 µM (≈ 24.2 µg/mL) | 3 to 5 µM (≈ 7.27 to 12.1 µg/mL) | 40 µM (≈ 97 µg/mL) | 40 µM (≈ 97 µg/mL) | 20 µM (≈ 48.5 µg/mL) | 20 µM (≈ 48.5 µg/mL) | 40% | -0.13
